In ChEMBL document CHEMBL4680077, “Differentiation of skeletal osteogenic progenitor cells to osteoblasts with 3,4-diarylbenzopyran based amide derivatives: Novel osteogenic agents” (Eur J Med Chem, 2016):
The source made the active and inactive calls. No cut-off for these calls is given here.

How the values were obtained:
[1] = test system: Mus musculus; assay: In vivo osteogenic activity in ovariectomized BALB/c mouse assessed as decrease in serum CTx at 1 to 10 mg/kg, po via gavage administered for 30 days; assay type: functional, organism-based; settings: dose 1-10 mg/kg, time 30.0 day
In short: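 Eight-week-old female balb/c mice were ovariectomized and dosed once daily by oral gavage at 1 or 10 mg kg-1 in vehicle (gum acacia in water) for 30 days; sham and Ovx vehicle groups served as controls. Serum CTx and osteocalcin were assayed in duplicate. n = 10 per group; mean ± SEM.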

[2] = test system: Calvarial osteoblast; assay: Induction of osteoblast differentiation in mouse calvarial osteoblast assessed as increase in ERalpha expression at 1 pM incubated for 48 hrs by Western blot analysis; assay type: functional, cell-based
In short: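 Calvarial osteoblasts at 60–70% confluence were treated ± compound for 48 h, with 100 pM E2 as positive control. Lysates (30 µg protein) were resolved on 10% SDS-PAGE, transferred to PVDF and probed for ER-α and ER-β with HRP secondaries and ECL detection. Bands were quantified by densitometry normalized to β-actin.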

[3] = Elimination rate constant in Sprague-Dawley rat at 1 mg/kg, iv measured upto 24 hrs by LC-MS/MS analysis; assay type: ADME, organism-based; settings: in vivo
[4] = Initial concentration in Sprague-Dawley rat at 1 mg/kg, iv measured upto 24 hrs by LC-MS/MS analysis; assay type: ADME, organism-based; settings: in vivo
[5] = AUC (0 to 24 hrs) in Sprague-Dawley rat at 1 mg/kg, iv measured upto 24 hrs by LC-MS/MS analysis; assay type: ADME, organism-based; parameters: route intravenous, dose 1 mg/kg, time <=24; settings: in vivo
In short: (§1)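 Female Sprague-Dawley rats (n = 4 per route), fasted overnight (12-14 h); 1 mg/kg orally in 0.25% CMC suspension, or an i.v. tail-vein bolus in DMSO-PEG400-ethanol-water (4:3:1:2). Retro-orbital blood was taken up to 24 h, and plasma was extracted with n-hexane (halofantrine IS). LC-MS/MS linear range 0.5-200 ng/mL. AUC0-24 was calculated by the linear trapezoidal rule, non-compartmental; mean ± S.D.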

[6] = Elimination rate constant in Sprague-Dawley rat at 1 mg/kg, po measured upto 24 hrs by LC-MS/MS analysis; assay type: ADME, organism-based; settings: in vivo
In short: (§2)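 Female Sprague-Dawley rats (n = 4), fasted overnight 12–14 h, dosed orally at 1 mg kg-1 as a 0.25% CMC suspension and fed 3 h post-dose. Retro-orbital blood was taken from 0.25 to 24 h. Plasma was hexane-extracted and assayed by LC-MS/MS. Cmax and Tmax were read from the data; other parameters came from non-compartmental analysis. Mean ± S.D.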

[7] = Cmax in Sprague-Dawley rat at 1 mg/kg, po measured upto 24 hrs by LC-MS/MS analysis; assay type: ADME, organism-based; parameters: route oral, dose 1 mg/kg, time <=24; settings: in vivo; in short: as §2
[8] = AUC (0 to 24 hrs) in Sprague-Dawley rat at 1 mg/kg, po measured upto 24 hrs by LC-MS/MS analysis; assay type: ADME, organism-based; parameters: route oral, dose 1 mg/kg, time <=24; settings: in vivo; in short: as §1
[9] = AUC (0 to infinity) in Sprague-Dawley rat at 1 mg/kg, po measured upto 24 hrs by LC-MS/MS analysis; assay type: ADME, organism-based; parameters: route oral, dose 1 mg/kg, time <=24; settings: in vivo
In short: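 Female Sprague-Dawley rats (n = 4 per route), fasted overnight; 1 mg/kg oral (0.25% CMC) or i.v. tail-vein bolus (DMSO-PEG400-ethanol-water). Plasma was sampled to 24 h and assayed by LC-MS/MS (0.5-200 ng/mL). Non-compartmental AUC0-∞ = AUC0-t + Clast/kel; mean ± S.D.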

[10] = Acute toxicity in Swiss albino mouse assessed as body weight at 300 mg/kg, po observed on day 1 (reference value: 20.38 +/- 0.24 g); assay type: organism-based; settings: in vivo, 24 h, time 1 day
[11] = Acute toxicity in Swiss albino mouse assessed as body weight at 300 mg/kg, po measured on day 7 (reference value: 22.75 +/- 0.38 g); assay type: organism-based; settings: in vivo, 168 h, time 7 day
[12] = Acute toxicity in Swiss albino mouse assessed as albumin level at 1000 mg/kg, po measured after 7 days (reference value: 3.24 +/- 0.30 g/dL); assay type: organism-based; settings: in vivo, 168 h, time 7 day
[13] = Acute toxicity in Swiss albino mouse assessed as creatinine level at 50 mg/kg, po measured after 7 days (reference value: 0.97 +/- 0.07 mg/dL); assay type: organism-based; settings: in vivo, 168 h, time 7 day
[14] = Acute toxicity in Swiss albino mouse assessed as triglycerides level at 50 mg/kg, po measured after 7 days (reference value: 58.51 +/- 10.82 mg/dL); assay type: organism-based; settings: in vivo, 168 h, time 7 day
[15] = Acute toxicity in Swiss albino mouse assessed as serum protein level at 5 mg/kg, po measured after 7 days (reference value: 0.66 +/- 0.01 mg/ml); assay type: organism-based; settings: in vivo, 168 h, time 7 day
[16] = Acute toxicity in Swiss albino mouse assessed as serum protein level at 50 mg/kg, po measured after 7 days (reference value: 0.66 +/- 0.01 mg/ml); assay type: organism-based; settings: in vivo, 168 h, time 7 day
[17] = Acute toxicity in Swiss albino mouse assessed as malondialdehyde level at 5 mg/kg, po measured after 7 days (reference value: 0.14 +/- 0.01 nM/mg); assay type: organism-based; settings: in vivo, 168 h, time 7 day
[18] = Acute toxicity in Swiss albino mouse assessed as neutrophil count at 300 mg/kg, po measured after 7 days (reference value: 41.50 +/- 4.08 %); assay type: organism-based; settings: in vivo, 168 h, time 7 day
[19] = Acute toxicity in Swiss albino mouse assessed as lymphocyte count at 300 mg/kg, po measured after 7 days (reference value: 37.97 +/- 1.80 %); assay type: organism-based; settings: in vivo, 168 h, time 7 day
[20] = Acute toxicity in Swiss albino mouse assessed as absolute brain weight at 5 mg/kg, po measured after 7 days (reference value: 0.37 +/- 0.02 g); assay type: organism-based; settings: in vivo, 168 h, time 7 day
[21] = Acute toxicity in Swiss albino mouse assessed as absolute heart weight at 1000 mg/kg, po measured after 7 days (reference value: 0.12 g); assay type: organism-based; settings: in vivo, 168 h, time 7 day
[22] = Acute toxicity in Swiss albino mouse assessed as absolute ovary weight at 300 mg/kg, po measured after 7 days (reference value: 0.04+/- 0.02 g); assay type: organism-based; settings: in vivo, 168 h, time 7 day
[23] = Acute toxicity in Swiss albino mouse assessed as relative liver weight at 300 mg/kg, po measured after 7 days (reference value: 6.81 +/- 2.14 %); assay type: organism-based; settings: in vivo, 168 h, time 7 day
[24] = Acute toxicity in Swiss albino mouse assessed as relative lung weight at 1000 mg/kg, po measured after 7 days (reference value: 0.70 +/- 0.08 %); assay type: organism-based; settings: in vivo, 168 h, time 7 day
[25] = Acute toxicity in Swiss albino mouse assessed as relative kidney weight at 1000 mg/kg, po measured after 7 days (reference value: 1.25 +/- 0.08 %); assay type: organism-based; settings: in vivo, 168 h, time 7 day
[26] = Acute toxicity in Swiss albino mouse assessed as relative heart weight at 1000 mg/kg, po measured after 7 days (reference value: 0.51 +/- 0.02 %); assay type: organism-based; settings: in vivo, 168 h, time 7 day
[27] = Acute toxicity in Swiss albino mouse assessed as relative uterus weight at 5 mg/kg, po measured after 7 days (reference value: 1.63 +/- 0.71 %); assay type: organism-based; settings: in vivo, 168 h, time 7 day
[28] = Acute toxicity in Swiss albino mouse assessed as relative testes weight at 5 mg/kg, po measured after 7 days (reference value: 0.62 +/- 0.03 %); assay type: organism-based; settings: in vivo, 168 h, time 7 day

For CCCCN(C)C(=O)CCCCOc1ccc([C@H]2c3ccc(OC)cc3OC(C)(C)[C@@H]2c2ccccc2)cc1, the Activity [1] was “Active”, the Activity [2] was “inactive” and the k el at 24 h [3] was 5.47e-05 s⁻¹. It also gave a C0 at 24 h [4] of 610 ng/mL, an AUC(0-t) [5] of 852 ng·h/mL and a k el at 24 h [6] of 5.39e-05 s⁻¹. It also gave a Cmax [7] of 38.9 ng/mL, an AUC(0-t) [8] of 114 ng·h/mL and an AUC [9] of 119.404 ng·h/mL. For the same molecule, the Activity [10] was 19.61 g, the Activity [11] was 23.31 g and the Activity [12] was 3.98 g/dL. The Activity [13] was 0.8 mg/dL, the Activity [14] was 83.78 mg/dL and the Activity [15] was 0.74 mg/mL. The Activity [16] was 0.74 mg/mL, the Activity [17] was 0.14 nM/mg and the Activity [18] was 41.54%. For the same molecule, the Activity [19] was 42.9%, the Activity [20] was 0.35 g and the Activity [21] was 0.12 g. The Activity [22] was 0.06 g, the Activity [23] was 4.84% and the Activity [24] was 0.75%. The Activity [25] was 1.44%, the Activity [26] was 0.57% and the Activity [27] was 1.77%. The Activity [28] was 0.6%.
